Results as given in ChEMBL document CHEMBL1140074, “Aminoacyl-anthraquinone conjugates as telomerase inhibitors: synthesis, biophysical and biological evaluation” (J Med Chem, 2008).

Legend:
[1] = molecular target: Telomerase reverse transcriptase (Homo sapiens, UniProt O14746); assay: Inhibition of telomerase in human JR8 cells by TRAP assay; type: cell-based
In short: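 Telomerase source was a CHAPS lysate of exponentially growing JR8 cells (500 ng protein per reaction). Elongation 30 min at 30 °C, then 30 PCR cycles. Products run on 10% PAGE with phosphorimager read-out, in triplicate. Drug levels kept below those inhibiting Taq.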

[2] = organism: Homo sapiens; assay: Binding affinity to human telomeric DNA sequence assessed as stabilization of G-quadruplex at 1 uM by thermal denaturation
In short: (§1)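 Fluorescence melting in a LightCycler of 0.25 µM telomeric oligonucleotide HTS (5'-FAM, 3'-methyl red) in LiP buffer (10 mM LiOH, 50 mM KCl, pH 7.4 with H3PO4). Samples were denatured at 95 °C for 5 min, then cooled and reheated at 0.5 °C/min in 1 °C steps with 2 min equilibration per step. Excitation 488 nm, emission 520 nm. ΔTm was taken relative to ligand-free DNA.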

[3] = organism: Homo sapiens; assay: Binding affinity to human telomeric DNA sequence assessed as stabilization of G-quadruplex at 10 uM by thermal denaturation; in short: as §1
[4] = molecular target: DNA polymerase I, thermostable (Thermus aquaticus, UniProt P19821); assay: Inhibition of Taq polymerase
Chain of DNA polymerase I, thermostable (P19821 whole entry): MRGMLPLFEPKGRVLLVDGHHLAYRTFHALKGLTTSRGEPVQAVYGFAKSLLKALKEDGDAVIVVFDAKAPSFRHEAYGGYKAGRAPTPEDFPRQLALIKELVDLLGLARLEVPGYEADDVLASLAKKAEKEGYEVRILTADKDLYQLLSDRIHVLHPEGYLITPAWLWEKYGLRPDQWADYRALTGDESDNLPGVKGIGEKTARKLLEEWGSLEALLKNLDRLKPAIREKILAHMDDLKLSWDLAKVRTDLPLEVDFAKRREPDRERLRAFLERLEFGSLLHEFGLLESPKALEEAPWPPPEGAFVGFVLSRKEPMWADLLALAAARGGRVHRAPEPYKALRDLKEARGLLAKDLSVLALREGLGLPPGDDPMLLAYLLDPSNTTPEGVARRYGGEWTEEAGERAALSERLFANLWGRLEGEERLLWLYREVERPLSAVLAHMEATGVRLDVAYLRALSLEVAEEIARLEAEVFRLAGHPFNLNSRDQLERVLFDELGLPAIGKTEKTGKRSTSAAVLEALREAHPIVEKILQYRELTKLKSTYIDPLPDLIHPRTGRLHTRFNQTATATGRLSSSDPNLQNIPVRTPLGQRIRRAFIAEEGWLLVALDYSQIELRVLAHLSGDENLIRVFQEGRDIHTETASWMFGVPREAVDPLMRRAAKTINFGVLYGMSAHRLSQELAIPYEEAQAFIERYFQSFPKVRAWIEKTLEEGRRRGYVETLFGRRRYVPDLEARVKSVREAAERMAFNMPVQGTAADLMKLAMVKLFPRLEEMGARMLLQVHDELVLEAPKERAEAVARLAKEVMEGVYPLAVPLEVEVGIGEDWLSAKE
In short: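 PCR with 2.5 ng pBR322 template and primers Tup/Tdown (0.5 µM) amplifying plasmid bases 906-1064. Compounds tested from 20 nM to 40 µM. Run 25 cycles of 94 °C, 65 °C and 72 °C (30 s each). Products resolved on 2% agarose in TBE and stained with ethidium bromide.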

[5] = Cytotoxicity against human 293T cells expressing telomerase after 96 hrs by MTT assay; type: cell-based; settings: HEK-293T
In short: (§2)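 Cells grown in DMEM with 10% heat-inactivated FCS, penicillin/streptomycin, 37 °C, 5% CO2. Plated at 10000 cells/well and left overnight, then exposed to eight serial dilutions in triplicate for 96 h. MTT added to 0.8 mg/mL final for 2 h, formazan dissolved in DMSO, absorbance read at 540 nm. IC50 from sigmoidal dose-response fits.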

[6] = test system: HeLa; assay: Cytotoxicity against human HeLa cells expressing telomerase after 96 hrs by MTT assay; type: functional, cell-based; in short: as §2

Chain of Telomerase reverse transcriptase (O14746 whole entry): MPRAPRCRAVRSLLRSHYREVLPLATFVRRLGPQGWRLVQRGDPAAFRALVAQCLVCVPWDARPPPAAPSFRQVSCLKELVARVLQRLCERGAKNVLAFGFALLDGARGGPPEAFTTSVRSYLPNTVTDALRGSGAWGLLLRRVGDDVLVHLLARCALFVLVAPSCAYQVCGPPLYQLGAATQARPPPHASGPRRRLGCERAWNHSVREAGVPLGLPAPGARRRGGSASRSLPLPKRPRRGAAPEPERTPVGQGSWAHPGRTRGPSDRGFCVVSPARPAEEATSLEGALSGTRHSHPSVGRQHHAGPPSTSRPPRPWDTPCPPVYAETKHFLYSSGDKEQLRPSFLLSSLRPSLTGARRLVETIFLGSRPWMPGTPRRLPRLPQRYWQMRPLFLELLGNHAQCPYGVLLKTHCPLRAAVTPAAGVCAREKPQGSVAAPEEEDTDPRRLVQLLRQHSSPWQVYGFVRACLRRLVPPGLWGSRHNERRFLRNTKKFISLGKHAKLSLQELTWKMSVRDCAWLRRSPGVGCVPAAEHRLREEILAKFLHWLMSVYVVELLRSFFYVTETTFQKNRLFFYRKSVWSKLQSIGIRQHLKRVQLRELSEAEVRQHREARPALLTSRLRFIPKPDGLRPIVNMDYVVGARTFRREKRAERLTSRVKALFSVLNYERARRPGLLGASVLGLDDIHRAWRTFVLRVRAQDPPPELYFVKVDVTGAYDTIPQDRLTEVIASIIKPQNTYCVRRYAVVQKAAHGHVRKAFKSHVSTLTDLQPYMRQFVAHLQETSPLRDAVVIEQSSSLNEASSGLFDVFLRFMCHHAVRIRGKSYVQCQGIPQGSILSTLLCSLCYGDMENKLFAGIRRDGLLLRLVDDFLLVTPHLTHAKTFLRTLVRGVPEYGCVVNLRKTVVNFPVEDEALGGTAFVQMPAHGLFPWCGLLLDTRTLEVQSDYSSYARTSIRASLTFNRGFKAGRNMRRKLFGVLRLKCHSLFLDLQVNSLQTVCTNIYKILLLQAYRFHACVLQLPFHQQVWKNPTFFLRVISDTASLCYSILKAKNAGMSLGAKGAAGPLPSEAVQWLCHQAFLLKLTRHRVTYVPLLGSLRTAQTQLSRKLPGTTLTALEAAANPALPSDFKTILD

SMILES	EC50 [1]	ΔTm [2]	ΔTm [3]	EC50 [4]	IC50 [5]	IC50 [6]
CC[C@H](C)[C@H](N)C(=O)NCCC(=O)Nc1ccc2c(c1)C(=O)c1cc(NC(=O)CCNC(=O)[C@@H](N)[C@@H](C)CC)ccc1C2=O	> 40 µM	0.2 °C	2.8 °C	> 40 µM		
N=C(N)NCCC[C@H](N)C(=O)NCC(=O)Nc1ccc2c(c1)C(=O)c1ccc(NC(=O)CNC(=O)[C@@H](N)CCCNC(=N)N)cc1C2=O		9.8 °C	22.9 °C		86 µM	89 µM
NCC(=O)NCCNC(=O)c1ccc2c(c1)C(=O)c1cc(C(=O)NCCNC(=O)CN)ccc1C2=O	> 40 µM	0.4 °C	3.3 °C	> 40 µM		
NC(N)=NCCC[C@H](N)C(=O)NCCC(=O)Nc1ccc2c(c1)C(=O)c1cc(NC(=O)CCNC(=O)[C@@H](N)CCCN=C(N)N)ccc1C2=O	4 µM			4 µM		
CC(C)[C@H](N)C(=O)NCCC(=O)Nc1ccc2c(c1)C(=O)c1ccc(NC(=O)CCNC(=O)[C@@H](N)C(C)C)cc1C2=O	> 40 µM	0 °C	6 °C	> 40 µM		
N[C@@H](Cc1ccccc1)C(=O)NCCNC(=O)c1ccc2c(c1)C(=O)c1cc(C(=O)NCCNC(=O)[C@@H](N)Cc3ccccc3)ccc1C2=O	> 40 µM	0.1 °C	1 °C	> 40 µM		
NCCCC[C@H](N)C(=O)NCC(=O)Nc1ccc2c(c1)C(=O)c1ccc(NC(=O)CNC(=O)[C@@H](N)CCCCN)cc1C2=O	0.8 µM	12 °C	> 17 °C	5 µM	34 µM	27 µM
NC(N)=NCCC[C@H](N)C(=O)NCC(=O)Nc1ccc2c(c1)C(=O)c1ccc(NC(=O)CNC(=O)[C@@H](N)CCCN=C(N)N)cc1C2=O	0.8 µM			10 µM		
N[C@@H](CO)C(=O)NCCNC(=O)c1ccc2c(c1)C(=O)c1ccc(C(=O)NCCNC(=O)[C@@H](N)CO)cc1C2=O	> 40 µM	0.3 °C	2.5 °C	> 40 µM		
NCC(=O)NCC(=O)Nc1ccc2c(c1)C(=O)c1ccc(NC(=O)CNC(=O)CN)cc1C2=O	5 µM	0.4 °C	8.6 °C	> 40 µM	> 100 µM	39 µM
CC[C@H](C)[C@H](N)C(=O)NCCNC(=O)c1ccc2c(c1)C(=O)c1ccc(C(=O)NCCNC(=O)[C@@H](N)[C@@H](C)CC)cc1C2=O	> 40 µM	0.2 °C	1.1 °C	> 40 µM		
N=C(N)NCCC[C@H](N)C(=O)NCCC(=O)Nc1ccc2c(c1)C(=O)c1ccc(NC(=O)CCNC(=O)[C@@H](N)CCCNC(=N)N)cc1C2=O		4.8 °C	25 °C		> 100 µM	100 µM
NCC(=O)NCCNC(=O)c1ccc2c(c1)C(=O)c1ccc(C(=O)NCCNC(=O)CN)cc1C2=O	> 40 µM	0.3 °C	2.9 °C	> 40 µM		
NCCCC[C@H](N)C(=O)NCCNC(=O)c1ccc2c(c1)C(=O)c1cc(C(=O)NCCNC(=O)[C@@H](N)CCCCN)ccc1C2=O	3 µM	5.2 °C	14.7 °C	> 40 µM	> 100 µM	84 µM
C[C@H](N)C(=O)NCCNC(=O)c1ccc2c(c1)C(=O)c1cc(C(=O)NCCNC(=O)[C@H](C)N)ccc1C2=O	> 40 µM	0.5 °C	3.9 °C	> 40 µM		
NCCC(=O)Nc1ccc2c(c1)C(=O)c1ccc(NC(=O)CCN)cc1C2=O	1.25 µM	9.1 °C	18.1 °C	> 40 µM	> 100 µM	> 100 µM
C[C@@H](O)[C@H](N)C(=O)NCCNC(=O)c1ccc2c(c1)C(=O)c1ccc(C(=O)NCCNC(=O)[C@@H](N)[C@@H](C)O)cc1C2=O	> 40 µM	0.4 °C	1.9 °C	> 40 µM		
N=C(N)NCCC[C@H](N)C(=O)NCCNC(=O)c1ccc2c(c1)C(=O)c1cc(C(=O)NCCNC(=O)[C@@H](N)CCCNC(=N)N)ccc1C2=O		5.1 °C	16.2 °C		85 µM	35 µM
C[C@H](N)C(=O)NCCC(=O)Nc1ccc2c(c1)C(=O)c1cc(NC(=O)CCNC(=O)[C@H](C)N)ccc1C2=O	15 µM	0.3 °C	9 °C	> 40 µM	> 100 µM	64 µM
N=C(N)NCCC[C@H](N)C(=O)NCCC(=O)Nc1ccc2c(c1)C(=O)c1cc(NC(=O)CCNC(=O)[C@@H](N)CCCNC(=N)N)ccc1C2=O		0.6 °C	13.3 °C			

SMILES	EC50 [1]	ΔTm [2]	ΔTm [3]	EC50 [4]	IC50 [5]	IC50 [6]
NCCNC(=O)c1ccc2c(c1)C(=O)c1cc(C(=O)NCCN)ccc1C2=O	15 µM	3.3 °C	12.9 °C	> 40 µM	100 µM	100 µM
C[C@H](N)C(=O)NCCC(=O)Nc1ccc2c(c1)C(=O)c1ccc(NC(=O)CCNC(=O)[C@H](C)N)cc1C2=O	> 40 µM	0.2 °C	8.2 °C	> 40 µM		
NC(N)=NCCC[C@H](N)C(=O)NCCNC(=O)c1ccc2c(c1)C(=O)c1cc(C(=O)NCCNC(=O)[C@@H](N)CCCN=C(N)N)ccc1C2=O	1.2 µM			10 µM		
N[C@@H](Cc1ccccc1)C(=O)NCCNC(=O)c1ccc2c(c1)C(=O)c1ccc(C(=O)NCCNC(=O)[C@@H](N)Cc3ccccc3)cc1C2=O	> 40 µM	0.2 °C	1.1 °C	> 40 µM		
N=C(N)NCCC[C@H](N)C(=O)NCCNC(=O)c1ccc2c(c1)C(=O)c1ccc(C(=O)NCCNC(=O)[C@@H](N)CCCNC(=N)N)cc1C2=O	1.5 µM	5.2 °C	16.4 °C	10 µM	> 100 µM	85 µM
CC[C@H](C)[C@H](N)C(=O)NCCNC(=O)c1ccc2c(c1)C(=O)c1cc(C(=O)NCCNC(=O)[C@@H](N)[C@@H](C)CC)ccc1C2=O	> 40 µM	0.4 °C	3 °C	> 40 µM		
CC(C)C[C@H](N)C(=O)NCCNC(=O)c1ccc2c(c1)C(=O)c1ccc(C(=O)NCCNC(=O)[C@@H](N)CC(C)C)cc1C2=O	> 40 µM	0.2 °C	1.3 °C	> 40 µM		
CC(C)[C@H](N)C(=O)NCC(=O)Nc1ccc2c(c1)C(=O)c1ccc(NC(=O)CNC(=O)[C@@H](N)C(C)C)cc1C2=O	> 40 µM	0.5 °C	6 °C	> 40 µM		
N[C@@H](Cc1ccccc1)C(=O)NCCC(=O)Nc1ccc2c(c1)C(=O)c1cc(NC(=O)CCNC(=O)[C@@H](N)Cc3ccccc3)ccc1C2=O	> 40 µM	0.3 °C	7 °C	> 40 µM		
N[C@@H](Cc1ccccc1)C(=O)NCCC(=O)Nc1ccc2c(c1)C(=O)c1ccc(NC(=O)CCNC(=O)[C@@H](N)Cc3ccccc3)cc1C2=O	> 40 µM	0.5 °C	4.3 °C	> 40 µM		
CC(C)C[C@H](N)C(=O)NCCNC(=O)c1ccc2c(c1)C(=O)c1cc(C(=O)NCCNC(=O)[C@@H](N)CC(C)C)ccc1C2=O	> 40 µM	0.3 °C	2.7 °C	> 40 µM		
N[C@@H](Cc1ccccc1)C(=O)NCC(=O)Nc1ccc2c(c1)C(=O)c1ccc(NC(=O)CNC(=O)[C@@H](N)Cc3ccccc3)cc1C2=O	> 40 µM	0.5 °C	0.6 °C	> 40 µM		
NC(N)=NCCC[C@H](N)C(=O)NCCC(=O)Nc1ccc2c(c1)C(=O)c1ccc(NC(=O)CCNC(=O)[C@@H](N)CCCN=C(N)N)cc1C2=O	0.8 µM			10 µM		
O=C1c2c(O)ccc(O)c2C(=O)c2c(NCCNCCO)ccc(NCCNCCO)c21 [MITOXANTRONE]					< 0.1 µM	< 0.1 µM
C[C@H](N)C(=O)NCCNC(=O)c1ccc2c(c1)C(=O)c1ccc(C(=O)NCCNC(=O)[C@H](C)N)cc1C2=O	> 40 µM	0.4 °C	4.4 °C	> 40 µM		
C[C@@H](O)[C@H](N)C(=O)NCCNC(=O)c1ccc2c(c1)C(=O)c1cc(C(=O)NCCNC(=O)[C@@H](N)[C@@H](C)O)ccc1C2=O	> 40 µM	0.3 °C	3.2 °C	> 40 µM		
CC[C@H](C)[C@H](N)C(=O)NCCC(=O)Nc1ccc2c(c1)C(=O)c1ccc(NC(=O)CCNC(=O)[C@@H](N)[C@@H](C)CC)cc1C2=O	> 40 µM	0 °C	5.7 °C	> 40 µM		
N[C@@H](CO)C(=O)NCCNC(=O)c1ccc2c(c1)C(=O)c1cc(C(=O)NCCNC(=O)[C@@H](N)CO)ccc1C2=O	> 40 µM	0.3 °C	2.1 °C	> 40 µM		
CC(C)C[C@H](N)C(=O)NCC(=O)Nc1ccc2c(c1)C(=O)c1ccc(NC(=O)CNC(=O)[C@@H](N)CC(C)C)cc1C2=O	> 40 µM	0.7 °C	3.8 °C	> 40 µM		
